Measurements pooled from the literature.
Read-out: cell growth or viability

CC(=O)c1nn(-c2ccc(C)cc2)/c(=N/N=C(\C)c2ccc(NC(=O)c3ccccc3)cc2)s1 — viability (HepG2; MTT; 2.5 µM): 6.81%
CC(=NNC(=O)c1ccccc1)c1ccc(Nc2nnc(-c3ccc(Cl)cc3)c3ccccc23)cc1 — viability (HepG2; MTT; 0.312 µM, 24 h): 99.6%
CC(C)(C)c1cnc(CSc2cnc(NC(=O)C3CCN(CCCCCCCCSc4cccc5c4C(=O)N(C4CCC(=O)NC4=O)C5=O)CC3)s2)o1 (stereo not shown) — viability (HH; CCK-8; 1 nM): 99.5%
CC(=NNC(=S)Nc1ccccc1)c1ccc(Nc2nnc(-c3ccc(Cl)cc3)c3ccccc23)cc1 — viability (HepG2; MTT; 10 µM, 24 h): 4.26%
CCOC(=O)c1nn(-c2cccc(Cl)c2)/c(=N/N=C(\C)c2ccc(NC(=O)c3ccc(Cl)cc3)cc2)s1 — viability (HepG2; MTT; 2.5 µM): 2.86%
O=C(C=Cc1ccccc1)Nc1ccc(Oc2nnc(-c3ccc(Cl)cc3)c3ccccc23)cc1 — viability (HepG2; MTT; 10 µM, 24 h): 2.63%
CC(=NNC(=O)COc1ccc2c(C)c(Cc3ccccc3)c(=O)oc2c1C)c1ccc(Br)cc1 — viability (HepG2; MTT; 0.2 µg/mL): 62.9%
CC(C)(C)c1cnc(CSc2cnc(NC(=O)C3CCN(C(=O)CCCSc4cccc5c4C(=O)N(C4CCC(=O)NC4=O)C5=O)CC3)s2)o1 (stereo not shown) — viability (HH; CCK-8; 1 µM): 8.16%
CCOC(=O)c1nn(-c2cccc(Cl)c2)/c(=N/N=C(\C)c2ccc(NC(=O)c3ccccc3)cc2)s1 — viability (HepG2; MTT; 2.5 µM): 2.82%
CC(C)(C)c1cnc(CSc2cnc(NC(=O)C3CCN(CCCCCSc4cccc5c4CN(C4CCC(=O)NC4=O)C5=O)CC3)s2)o1 (stereo not shown) — viability (HH; CCK-8; 0.5 µM): 0%
CC(=NNC(=O)c1ccncc1)c1ccc(Nc2nnc(-c3ccc(Cl)cc3)c3ccccc23)cc1 — viability (HepG2; MTT; 1.25 µM, 24 h): 5.31%
CC(=O)c1nn(-c2ccccc2Cl)/c(=N/N=C(\C)c2ccc(NC(=O)c3ccccc3)cc2)s1 — viability (HepG2; MTT; 10 µM): 6.13%
CC(C)(C)c1cnc(CSc2cnc(NC(=O)C3CCN(CCCCSc4cccc5c4C(=O)N(C4CCC(=O)NC4=O)C5=O)CC3)s2)o1 (stereo not shown) — viability (HH; CCK-8; 0.2 µM): 1.85%
CC(=NNC(=O)c1ccc(N)cc1)c1ccc(Nc2nnc(-c3ccc(Cl)cc3)c3ccccc23)cc1 — viability (HepG2; MTT; 0.625 µM, 24 h): 91.5%
CC(C)(C)c1cnc(CSc2cnc(NC(=O)C3CCN(CCCCCCCCSc4cccc5c4CN(C4CCC(=O)NC4=O)C5=O)CC3)s2)o1 (stereo not shown) — viability (HH; CCK-8; 0.25 µM): 0%
CC(=O)Nc1ccc(/C(C)=N/N=c2\sc(C(C)=O)nn2-c2ccc(C)cc2)cc1 — viability (HepG2; MTT; 5 µM): 86%
